Experimental data gathered from unrelated publications.
Compare with care: the assays were run in different laboratories.
LRRK2: Leucine-rich repeat serine/threonine-protein kinase 2 (LRRK2, Homo sapiens, UniProt Q5S007)
LRRK2 G2019S: Leucine-rich repeat serine/threonine-protein kinase 2 (LRRK2, Homo sapiens, UniProt Q5S007, G2019S)

| SMILES | target | read-out | mode | method | tested at | measurement | result |
| --- | --- | --- | --- | --- | --- | --- | --- |
| C[C@]1(O)CCCN(c2nc(Nc3ccc(S(=O)(=O)N[C@H]4CC[C@H](CN5CCN(c6ccc(C7CCC(=O)NC7=O)cc6F)CC5)CC4)cc3F)ncc2C(F)(F)F)C1 (stereo partly drawn) | LRRK2 | binding | – | competition with immobilised ligand | 1 µM | remaining binding | 97% |
| Cc1ccc(NC(=O)c2ccnc(C(F)(F)F)c2)cc1-c1cc(OCCO)nc(N2CCOCC2)c1 | LRRK2 G2019S | binding | – | – | 1 µM | remaining binding | 100% |
| C1=C/COCc2cc(ccc2OCCN2CCCC2)Nc2nccc(n2)-c2cccc(c2)COC/1 | LRRK2 G2019S | binding | – | – | 0.1 µM | remaining binding | 100% |
| CNS(=O)(=O)c1ccc(Nc2ncc(C(F)(F)F)c(N3CCC[C@](C)(O)C3)n2)c(C)c1 | LRRK2 G2019S | binding | – | competition with immobilised ligand | 1 µM | remaining binding | 13% |
| C=CC(=O)N1CCC([C@@H]2CCNc3c(C(N)=O)c(-c4ccc(Oc5ccccc5)cc4)nn32)CC1 | LRRK2 G2019S | enzyme activity | inhibitor | – | 1 µM | inhibition | 0% |
| C#Cc1cc(-c2cc(Nc3nc(N[C@@H](C)c4ccc(F)cn4)ncc3Cl)n[nH]2)ccc1C=O | LRRK2 G2019S | enzyme activity | inhibitor | – | 0.2 µM | inhibition | 23% |
| CCCCC(=O)Nc1ccc(-c2ccc3ncn(CCC)c(=O)c3c2)cn1 | LRRK2 G2019S | binding | – | competition with immobilised ligand | 0.5 µM | remaining binding | 100% |
| C=CC(=O)N1CCC[C@@H](n2nc(-c3ccc(Oc4ccccc4)cc3)c3c(N)ncnc32)C1 | LRRK2 G2019S | enzyme activity | inhibitor | – | 1 µM | inhibition | 23% |
| Cc1cc(S(=O)(=O)N[C@H]2CC[C@H](CN3CCN(c4ccc(C5CCC(=O)NC5=O)cc4F)CC3)CC2)ccc1Nc1ncc(C(F)(F)F)c(N2CCC[C@](C)(O)C2)n1 (stereo partly drawn) | LRRK2 G2019S | binding | – | competition with immobilised ligand | 1 µM | remaining binding | 4% |
| CN1CCN(C(=O)c2ccc(NC(=O)Nc3ccc(N(C)c4ccnc(Nc5ccc(CS(C)(=O)=O)cc5)n4)cc3)cc2)CC1 | LRRK2 | binding | – | – | 1 µM | remaining binding | 74% |
| C[C@]1(O)CCCN(c2nc(Nc3ccc(S(=O)(=O)N[C@H]4CC[C@H](CN5CCN(c6ccc(C7CCC(=O)NC7=O)cc6F)CC5)CC4)cc3Cl)ncc2C(F)(F)F)C1 (stereo partly drawn) | LRRK2 | binding | – | competition with immobilised ligand | 1 µM | remaining binding | 21% |
| COc1ccc2[nH]c3c4[nH]c5ccc(OC)cc5c4c4c(c3c2c1)C(=O)NC4=O | LRRK2 | binding | – | – | 1 µM | remaining binding | 2.8% |
